Assay results from different studies.
Protocols differ between the studies behind these lines.
USP28: Ubiquitin carboxyl-terminal hydrolase 28 (USP28, Homo sapiens, UniProt Q96RU2)
sapA: sapA (Haemophilus influenzae, UniProt Q4QL73)

Structure (SMILES)	target	test	quantity	result
CCC(C(=O)Nc1cc(NC2CCNCC2)ccc1C)n1cc(Cl)cc2nc(SCc3ccc(F)cc3)nc1-2 (stereo not drawn)	Ubiquitin carboxyl-terminal hydrolase 7 (USP7, Homo sapiens, UniProt Q93009)	enzyme activity, inhibitor	IC50	> 100 µM
CNC(=O)c1ccc(-c2cnn3ccc(C(=O)N(C)c4ccc(Cl)c(C(=O)OC)c4)cc23)cc1	TGF-beta receptor type-1 (TGFBR1, Homo sapiens, UniProt P36897)	enzyme activity, inhibitor	IC50	> 30 µM
CCC(C(=O)Nc1cc(NC2COC2)ccc1C)n1cc(Br)cc2nc(SCc3ccc(F)cc3)nc1-2 (stereo not drawn)	USP28	enzyme activity, inhibitor	IC50	> 100 µM
C[C@@H](O)[C@H](NC(=O)CNC(=O)[C@H](Cc1ccc(O)cc1)NC(=O)[C@H](CCCNC(=N)N)NC(=O)[C@@H](N)CO)C(=O)O	sapA	binding	Kd	0.031 µM
COC(=O)c1cc(N(C)C(=O)c2ccn3ncc(-c4ccc(C(=O)O)cc4)c3c2)ccc1Cl	Hepatocyte growth factor receptor (MET, Homo sapiens, UniProt P08581)	enzyme activity, inhibitor	IC50	> 30 µM
C[C@@H](O)[C@H](NC(=O)CNC(=O)[C@H](Cc1ccc(O)cc1)NC(=O)[C@H](CO)NC(=O)[C@@H](N)CCCNC(=N)N)C(=O)O	sapA	binding	Kd	0.139 µM
CC[C@H](C)[C@H](NC(C)=O)C(=O)N[C@@H](CCC(=O)O)C(=O)N[C@H](C(=O)N[C@H](C=O)CC(=O)O)[C@@H](C)O	Caspase-1 (CASP1, Homo sapiens, UniProt P29466)	enzyme activity, inhibitor	IC50	0.0275 µM
CCC(C(=O)Nc1cc(NC2CCNC2)ccc1C)n1cc(Br)cc2nc(SCc3ccc(F)cc3)nc1-2 (stereo not drawn)	USP28	enzyme activity, inhibitor	IC50	> 100 µM
NCCCC[C@H](NC(=O)[C@@H]1CCCN1)C(=O)N[C@@H](CO)C(=O)N[C@@H](CCC(=O)O)C(=O)N[C@@H](CCC(N)=O)C(=O)O	sapA	binding	Kd	0.028 µM
